Reference: the RNAGym collection of RNA variant scans (doi:10.1126/science.aae0568)
Variants at the floor of the assay were thinned out.

B1: tRNA (parent)
chain: GUUCCGUUGGCGUAAUGGUAACGCGUCUCCCUCCUAAGGAGAAGACUGCGGGUUCGAGUCCCGUACGGAACG

Variants of: B1
Experiment: yeast fitness relative to wild type (ratio to wild type); higher = fitter; tRNA-Arg(CCU), competitive growth, 37 C, YPD
Procedure, shortened: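 Gene amplicons from the start population and from each of six end populations were read by 100-nucleotide paired-end sequencing. Those end populations came from pooled Saccharomyces cerevisiae strains carrying tRNA-Arg(CCU) gene variants at the native locus, competed in YPD at 37°C for 24 hours. Fitness relative to wild type was worked out from changes in genotype frequencies. Genotypes needed ≥ 100 starting reads, and estimates < 0.5 were set to 0.5.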

Row | Variant | yeast fitness
1 | A15C U19G C55G | ≤ 0.5
2 | A15C C46U C60U | 0.58
3 | A15G A36G A43G A57U | ≤ 0.5
4 | A15C A36G C49U | 0.533
5 | A15G A36C C46A C66U | ≤ 0.5
6 | A15G A20C A21C G23A G52U | ≤ 0.5
7 | A15C U35A A36G G41A U47A | ≤ 0.5
8 | A15C G18C U26C C29A C34G | 0.616
9 | A15C U16C A20C U54C A57G | ≤ 0.5
10 | A15G A20G C27A A40G A45C C55U | ≤ 0.5
11 | A15C A37C C60U G67A | ≤ 0.5
12 | A15C U28G A45G G51C | 0.554
13 | A15G A45C C61U | 0.574
14 | A15C C31G C49U U64C G67A | ≤ 0.5
15 | A15C G58A C61A | ≤ 0.5
16 | A15C A42C C55G | 0.547
17 | A15G A20U G63A | 0.603
18 | A15G A43G A57U | 0.793
19 | A15C C27G G39C U47A A69U | ≤ 0.5
20 | A15C G52A | 0.712
21 | A15C A42C C55G A70G | 0.72
22 | A15C A40G | 0.729
23 | A15C A40C | 0.609
24 | A15C C22G A57C G63C C66U | ≤ 0.5

Row | Variant | yeast fitness
25 | A15C G25A U26C A69U | ≤ 0.5
26 | A15C A42G A43G | ≤ 0.5
27 | A15C C27U A40G G52A A57U | 0.692
28 | A15C A21U C24A C33A C66A | ≤ 0.5
29 | A15C G23C | 0.555
30 | A15G A20G A40C C46U C49A A57U A65C C66G | ≤ 0.5
31 | A15C U26A A40C | 0.63
32 | A15C C31G C55A | 0.608
33 | A15C G17A | 0.707
34 | A15C A21G C27G A69U | ≤ 0.5
35 | A15C U35C A37U C66U | ≤ 0.5
36 | A15C C66G | 0.618
37 | A15C G48C G68U | 0.548
38 | A15C C49U U54C C55G | 0.64
39 | A15C U47G G52A G68A | ≤ 0.5
40 | A15G A36U C55A A57C | 0.579
41 | A15C A45G G68A | ≤ 0.5
42 | A15C C55G A57C | ≤ 0.5
43 | A15C C24U G44A C55G | ≤ 0.5
44 | A15C G56C | 0.685
45 | A15G A20U C33A A36C A42U C55G C60A A69G | 0.594
46 | A15C C31G C33G C55U C61U | 0.504
47 | A15C C22G G58C C62U | ≤ 0.5
48 | A15C U28C C34G | ≤ 0.5

Row | Variant | yeast fitness
49 | A15C A21G C22U A57U | ≤ 0.5
50 | A15C C27A U32G C60G | ≤ 0.5
51 | A15C G23C U64C A65G | ≤ 0.5
52 | A15C A40G A65G | 0.511
53 | A15C C22G A43C G50A | 0.556
54 | A15C C29A | ≤ 0.5
55 | A15C C29U | 0.669
56 | A15C C24G A45G | ≤ 0.5
57 | A15G A36C G50C | ≤ 0.5
58 | A15C C24G | 0.557
59 | A15C U28A C34G A43U | 0.564
60 | A15C U19C A37C G51A C60A | 0.557
61 | A15G A21G C34U G44A C61A A70C | ≤ 0.5
62 | A15C G58C | 0.575
63 | A15G A36U C61U | ≤ 0.5
64 | A15C C34U A36G C55A | ≤ 0.5
65 | A15G A21U | 0.989
66 | A15C A37U C66U | 0.584
67 | A15C G25A A42U A65C G67U | ≤ 0.5
68 | A15C U28G A45G G51C A70G | 0.584
69 | A15C C22G | 0.658
70 | A15C C22U | 0.689
71 | A15C G39A C60G A70G | ≤ 0.5
72 | A15C C24G A40U G44A | ≤ 0.5

Row | Variant | yeast fitness
73 | A15C A70G | 0.795
74 | A15C A70U | 0.872
75 | A15C G52A C66U | ≤ 0.5
76 | A15C G41C C46A | ≤ 0.5
77 | A15C C34A C46U | 0.614
78 | A15C U16C A65G | ≤ 0.5
79 | A15C U19C C46A U59A | ≤ 0.5
80 | A15C G17U U19A C31U C34A | ≤ 0.5
81 | A15C C46U C49U G50A | ≤ 0.5
82 | A15C A40U G63A A65G G67A | ≤ 0.5
83 | A15C C24G A45G G56A A69C | ≤ 0.5
84 | A15G A20C C24G G41C C46A C62G | ≤ 0.5
85 | A15C U26C G48C | ≤ 0.5
86 | A15C C29A U54A | ≤ 0.5
87 | A15C C34U C55A | ≤ 0.5
88 | A15C C30G C66G A69U | ≤ 0.5
89 | A15G A43C C61A | ≤ 0.5
90 | A15C C30A A42C G56A C60G | ≤ 0.5
91 | A15C C27G C61G | 0.781
92 | A15C G50C U64C | 0.545
93 | A15C A21G C22U C49U | ≤ 0.5
94 | A15C C29G A40U G52A | ≤ 0.5
95 | A15G A20G A40U | 0.808
96 | A15G A20U A45U | ≤ 0.5

Row | Variant | yeast fitness
97 | A15G A37U C62A | ≤ 0.5
98 | A15G A21U U26C | 0.535
99 | A15C C34U A57C | 0.603
100 | A15C A21U C34A | ≤ 0.5
101 | A15C C34G C49G C66G G68C | 0.612
102 | A15C U19C A21G C34U U53C | ≤ 0.5
103 | A15C G51C | 0.504
104 | A15C A45G C55U | ≤ 0.5
105 | A15C C22A C31A G38C | ≤ 0.5
106 | A15C G48C C66A | ≤ 0.5
107 | A15C G17U C46U | 0.633
108 | A15C U26A G50C | ≤ 0.5
109 | A15C C27G C30U C46A | 0.542
110 | A15C G44A A57C | ≤ 0.5
111 | A15G A37C A69C | 0.863
112 | A15G A36G A43U | 0.601
113 | A15C G48A A57G C61A | ≤ 0.5
114 | A15C U28G C30G A40C A42U | ≤ 0.5
115 | A15C G18C A42C | ≤ 0.5
116 | A15C U26A | 0.523
117 | A15C C24U U28A C29G G52A | 0.501
118 | A15C G56A A57C | ≤ 0.5
119 | A15C A57U C62G | ≤ 0.5
120 | A15C C60G | 0.612

Row | Variant | yeast fitness
121 | A15C A37C A42U | ≤ 0.5
122 | A15G A20C | 0.779
123 | A15G A20G | 1.04
124 | A15G A20U | 1.06
125 | A15C A45G U53C | ≤ 0.5
126 | A15C C22U U26G G52A | 0.732
127 | A15G A37G G56C | ≤ 0.5
128 | A15C A21U A70G | ≤ 0.5
129 | A15C A36U A57U G67A | ≤ 0.5
130 | A15C U26A G38A A40U G50C C60G A70G | ≤ 0.5
131 | A15G A36G U54A | ≤ 0.5
132 | A15C C22A A70U | ≤ 0.5
133 | A15C G18C A40U | ≤ 0.5
134 | A15C U47G | 0.663
135 | A15C C60U A69G | ≤ 0.5
136 | A15C C61A | 0.761
137 | A15C C61U | 0.713
138 | A15C G18A U35C | ≤ 0.5
139 | A15C G50C | 0.672
140 | A15C G18A C24G | ≤ 0.5
141 | A15C U35G G56C | ≤ 0.5
142 | A15G A45C A69U | 0.779
143 | A15C U19A A70C | ≤ 0.5
144 | A15C A36U G58A G67A | ≤ 0.5

Row | Variant | yeast fitness
145 | A15C C46A G56C A70G | ≤ 0.5
146 | A15C C22G C33U U59G C62G | 0.981
147 | A15C G41C A45C | ≤ 0.5
148 | A15G A43U G68C | 0.581
149 | A15G A42C G50A U59C A65C | ≤ 0.5
150 | A15C C30G | 0.541
151 | A15C C30U | 0.572
152 | A15C G17A G68A | ≤ 0.5
153 | A15C C24G A45G G52A C60A | ≤ 0.5
154 | A15C G17A G38C U59C | 0.569
155 | A15C G25A C61U | 0.664
156 | A15C A37G A57C A69C | 0.794
157 | A15C A21U A69U | ≤ 0.5
158 | A15C A21U C24U A57G G67U | 0.542
159 | A15C A42G G67U | 0.522
160 | A15C A42G G67C | ≤ 0.5
161 | A15G A37C G56C A65C | ≤ 0.5
162 | A15C C22G A43C G50A U59C | ≤ 0.5
163 | A15C C30A A69C | ≤ 0.5
164 | A15C U32G | 0.504
165 | A15C U32C | 0.767
166 | A15C A45U C66A | ≤ 0.5
167 | A15C C49U A69G | ≤ 0.5
